Test results published in ChEMBL document CHEMBL1141255, “Trijugin-type limonoids from the leaves of Cipadessa cinerascens” (2007).
pEC50: −log10 of the molar value.

Experiments:
A549 = test: Cytotoxicity against human A549 cells by MTT assay; format: functional; conditions: read-out: ED50 (the source's name)
Method in brief: (§1)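 In vitro growth inhibition of A549 (human lung adenocarcinoma) and K562 (human […] leukemia) tumour cells. Potency is reported as ED50, the 50% effective dose of clonal inhibition, in µg/mL.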

K562 = test: Cytotoxicity against human K562 cells by MTT assay; format: functional; conditions: read-out: ED50 (the source's name); method in brief: as §1

| Compound | EC50 (A549) [µg/mL] | EC50 (K562) [µg/mL] | pEC50 (A549) | pEC50 (K562) |
| --- | --- | --- | --- | --- |
| COC(=O)C[C@H]1C(C)(C)[C@H](OC(C)=O)[C@H](OC(C)=O)[C@@H]2O[C@]34CC(=O)O[C@@H](c5ccoc5)[C@]3(C)[C@@H](OC(C)=O)[C@@H](C(=O)[C@@H]4C)[C@@]21C [CIPADESIN A] | > 5 | > 5 | – | – |
| C=C1[C@@H]2C[C@@]3(C)[C@H](c4ccoc4)OC(=O)C[C@]13O[C@H]1C[C@@H](OC(C)=O)C(C)(C)[C@H](CC(=O)OC)[C@@]1(C)C2=O [CIPATRIJUGIN A] | > 5 | > 5 | – | – |
| C=C1[C@]2(O)C[C@@]3(C)[C@H](c4ccoc4)OC(=O)C[C@]13O[C@H]1C[C@@H](OC(C)=O)C(C)(C)[C@H](CC(=O)OC)[C@@]1(C)C2=O [CIPATRIJUGIN B] | > 5 | > 5 | – | – |
| C=C1[C@]2(OC(C)=O)C[C@@]3(C)[C@H](c4ccoc4)OC(=O)C[C@]13O[C@H]1C[C@@H](OC(C)=O)C(C)(C)[C@H](CC(=O)OC)[C@@]1(C)C2=O [CIPATRIJUGIN C] | > 5 | > 5 | – | – |
| C=C1[C@H]2C(=O)[C@@]3(C)[C@H](C[C@@H](OC(C)=O)C(C)(C)[C@@H]3CC(=O)OC)O[C@@]13CC(=O)O[C@@H](c1ccoc1)[C@]3(C)[C@H]2OC(C)=O [CIPATRIJUGIN D] | > 5 | > 5 | – | – |
| COc1cccc2c1C(=O)c1c(O)c3c(c(O)c1C2=O)C[C@@](O)(C(=O)CO)C[C@@H]3O[C@H]1C[C@H](N)[C@H](O)[C@H](C)O1 [DOXORUBICIN] | – | – | 7.23 | 7.23 |
